These results are taken from ChEMBL document CHEMBL1138840, “Discovery of positive allosteric modulators for the metabotropic glutamate receptor subtype 5 from a series of N-(1,3-diphenyl-1H- pyrazol-5-yl)benzamides that potentiate receptor function in vivo” (J Med Chem, 2004).

As usually defined, the EC50 is the concentration at which the effect is half-maximal. Read a high EC50 as weaker potency.

The target of experiment [1] is T1, Metabotropic glutamate receptor 5 (Homo sapiens, UniProt P41594). Briefly: Effective concentration against metabotropic glutamate receptor 5 of human transfected into CHO cells. The class given is cell-based. In short, it runs like this:
(§1)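 FLIPR calcium assay in CHO cells transfected with human or rat mGluR5. Compound added with a low glutamate concentration (300 nM), measuring increase in response; compound alone (up to 100 µM) checked for agonist activity.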
Target sequence in this assay (P41594 whole entry): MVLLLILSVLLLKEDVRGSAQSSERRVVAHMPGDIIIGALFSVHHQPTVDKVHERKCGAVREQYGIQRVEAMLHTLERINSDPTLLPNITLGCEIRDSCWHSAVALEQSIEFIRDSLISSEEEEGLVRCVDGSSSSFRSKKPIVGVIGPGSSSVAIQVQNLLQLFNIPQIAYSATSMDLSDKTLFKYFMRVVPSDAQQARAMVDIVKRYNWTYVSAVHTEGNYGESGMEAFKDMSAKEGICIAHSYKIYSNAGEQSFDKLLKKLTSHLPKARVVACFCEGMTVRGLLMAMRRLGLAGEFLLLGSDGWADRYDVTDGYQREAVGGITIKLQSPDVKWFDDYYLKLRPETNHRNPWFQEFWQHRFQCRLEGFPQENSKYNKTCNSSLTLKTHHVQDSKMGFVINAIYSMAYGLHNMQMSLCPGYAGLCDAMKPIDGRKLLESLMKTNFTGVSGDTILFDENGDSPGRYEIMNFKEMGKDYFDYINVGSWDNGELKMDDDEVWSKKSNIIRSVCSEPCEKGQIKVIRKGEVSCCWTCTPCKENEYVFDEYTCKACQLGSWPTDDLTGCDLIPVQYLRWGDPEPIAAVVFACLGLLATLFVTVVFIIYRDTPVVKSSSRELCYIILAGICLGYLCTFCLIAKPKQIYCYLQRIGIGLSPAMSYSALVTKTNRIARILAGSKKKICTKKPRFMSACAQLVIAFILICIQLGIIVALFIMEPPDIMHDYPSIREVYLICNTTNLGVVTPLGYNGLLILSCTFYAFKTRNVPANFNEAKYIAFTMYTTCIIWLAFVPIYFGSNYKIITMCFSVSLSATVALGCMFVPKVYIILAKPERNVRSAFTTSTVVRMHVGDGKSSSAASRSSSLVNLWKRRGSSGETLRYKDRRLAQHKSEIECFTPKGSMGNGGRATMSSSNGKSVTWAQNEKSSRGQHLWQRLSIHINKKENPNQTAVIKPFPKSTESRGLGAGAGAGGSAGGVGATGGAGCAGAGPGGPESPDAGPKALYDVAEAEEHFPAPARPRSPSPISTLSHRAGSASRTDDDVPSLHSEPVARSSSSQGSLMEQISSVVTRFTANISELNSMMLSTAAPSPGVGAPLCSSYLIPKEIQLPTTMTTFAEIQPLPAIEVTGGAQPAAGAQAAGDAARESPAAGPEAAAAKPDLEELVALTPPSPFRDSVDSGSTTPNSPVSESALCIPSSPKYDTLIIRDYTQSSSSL

The target of experiment [2] is T1, Metabotropic glutamate receptor 5. Briefly: Fold potentiation in CHO cells overexpressing human metabotropic glutamate receptor 5. The class given is functional, cell-based. In short, it runs like this:
as §1
Target sequence in this assay (P41594 21-1212 limits assumed): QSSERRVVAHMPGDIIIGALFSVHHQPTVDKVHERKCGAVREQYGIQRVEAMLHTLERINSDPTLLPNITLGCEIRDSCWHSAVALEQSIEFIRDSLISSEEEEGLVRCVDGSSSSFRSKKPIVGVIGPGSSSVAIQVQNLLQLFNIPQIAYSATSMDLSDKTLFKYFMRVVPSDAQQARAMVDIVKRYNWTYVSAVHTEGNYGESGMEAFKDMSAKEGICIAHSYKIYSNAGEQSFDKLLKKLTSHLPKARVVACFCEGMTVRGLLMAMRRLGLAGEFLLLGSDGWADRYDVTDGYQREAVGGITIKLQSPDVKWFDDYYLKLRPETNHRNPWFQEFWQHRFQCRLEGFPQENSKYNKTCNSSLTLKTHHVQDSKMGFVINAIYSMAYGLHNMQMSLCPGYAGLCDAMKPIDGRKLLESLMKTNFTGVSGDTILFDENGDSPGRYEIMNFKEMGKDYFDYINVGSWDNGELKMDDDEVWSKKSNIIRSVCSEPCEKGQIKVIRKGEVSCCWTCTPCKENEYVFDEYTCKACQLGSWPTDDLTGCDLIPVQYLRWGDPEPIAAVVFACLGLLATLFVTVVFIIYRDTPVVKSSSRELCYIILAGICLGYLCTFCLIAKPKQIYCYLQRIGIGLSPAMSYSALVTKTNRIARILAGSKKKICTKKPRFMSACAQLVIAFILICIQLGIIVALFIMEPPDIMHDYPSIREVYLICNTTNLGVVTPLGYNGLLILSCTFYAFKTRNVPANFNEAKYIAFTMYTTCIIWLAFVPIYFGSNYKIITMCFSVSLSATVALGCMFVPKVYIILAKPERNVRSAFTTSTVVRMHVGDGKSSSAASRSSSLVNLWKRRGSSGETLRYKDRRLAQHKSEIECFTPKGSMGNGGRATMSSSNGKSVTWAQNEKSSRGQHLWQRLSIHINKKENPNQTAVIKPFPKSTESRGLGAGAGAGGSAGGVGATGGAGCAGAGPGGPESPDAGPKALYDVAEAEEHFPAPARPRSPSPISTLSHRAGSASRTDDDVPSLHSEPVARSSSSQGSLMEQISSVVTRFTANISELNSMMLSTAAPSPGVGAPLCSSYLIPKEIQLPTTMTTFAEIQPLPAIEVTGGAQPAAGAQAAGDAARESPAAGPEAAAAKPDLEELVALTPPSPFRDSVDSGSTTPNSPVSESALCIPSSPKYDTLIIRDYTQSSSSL

Experiment [3] addresses Metabotropic glutamate receptor 5 (Rattus norvegicus, UniProt P31424). The experiment in a line: Effective concentration against metabotropic glutamate receptor 5 of rat. In a few lines:
as §1

Experiment [4] addresses Metabotropic glutamate receptor 5 (Rattus norvegicus) (UniProt P31424). The experiment in a line: Fold potentiation towards rat metabotropic glutamate receptor 5. The class given is functional. In a few lines: as §1

Metabotropic glutamate receptor 5 (Rattus norvegicus, UniProt P31424), sequence (P31424 whole entry): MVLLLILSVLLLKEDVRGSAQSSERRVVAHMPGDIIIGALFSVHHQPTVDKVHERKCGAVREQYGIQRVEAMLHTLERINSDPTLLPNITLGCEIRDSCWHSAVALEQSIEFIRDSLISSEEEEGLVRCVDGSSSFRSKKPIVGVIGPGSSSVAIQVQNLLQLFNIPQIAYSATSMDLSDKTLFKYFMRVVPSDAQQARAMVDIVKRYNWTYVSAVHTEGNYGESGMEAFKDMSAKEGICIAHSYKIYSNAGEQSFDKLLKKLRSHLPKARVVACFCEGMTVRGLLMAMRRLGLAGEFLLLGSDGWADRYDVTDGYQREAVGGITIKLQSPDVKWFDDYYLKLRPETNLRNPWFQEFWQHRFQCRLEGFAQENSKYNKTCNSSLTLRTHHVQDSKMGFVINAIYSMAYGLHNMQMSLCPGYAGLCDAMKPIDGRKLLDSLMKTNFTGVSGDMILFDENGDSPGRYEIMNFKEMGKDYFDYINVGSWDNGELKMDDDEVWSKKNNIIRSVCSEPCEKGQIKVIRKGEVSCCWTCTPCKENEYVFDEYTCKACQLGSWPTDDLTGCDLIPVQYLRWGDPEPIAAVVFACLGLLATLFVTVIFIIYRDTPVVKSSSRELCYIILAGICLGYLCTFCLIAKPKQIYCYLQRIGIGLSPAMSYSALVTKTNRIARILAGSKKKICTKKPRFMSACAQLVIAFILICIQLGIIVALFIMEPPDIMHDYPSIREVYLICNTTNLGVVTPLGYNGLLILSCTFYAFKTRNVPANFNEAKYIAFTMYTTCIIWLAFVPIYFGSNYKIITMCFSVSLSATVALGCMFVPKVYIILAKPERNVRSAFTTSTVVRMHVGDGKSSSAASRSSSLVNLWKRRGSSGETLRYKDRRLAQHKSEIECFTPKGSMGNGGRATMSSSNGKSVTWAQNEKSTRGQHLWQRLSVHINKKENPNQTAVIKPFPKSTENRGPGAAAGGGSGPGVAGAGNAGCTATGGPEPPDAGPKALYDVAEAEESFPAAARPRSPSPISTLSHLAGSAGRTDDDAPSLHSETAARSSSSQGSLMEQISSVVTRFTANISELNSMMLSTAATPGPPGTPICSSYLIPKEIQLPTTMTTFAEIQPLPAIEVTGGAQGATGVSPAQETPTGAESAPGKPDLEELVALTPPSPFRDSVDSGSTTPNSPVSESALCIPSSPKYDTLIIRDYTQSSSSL
Metabotropic glutamate receptor 5 (Rattus norvegicus), sequence (P31424 21-1203 limits assumed): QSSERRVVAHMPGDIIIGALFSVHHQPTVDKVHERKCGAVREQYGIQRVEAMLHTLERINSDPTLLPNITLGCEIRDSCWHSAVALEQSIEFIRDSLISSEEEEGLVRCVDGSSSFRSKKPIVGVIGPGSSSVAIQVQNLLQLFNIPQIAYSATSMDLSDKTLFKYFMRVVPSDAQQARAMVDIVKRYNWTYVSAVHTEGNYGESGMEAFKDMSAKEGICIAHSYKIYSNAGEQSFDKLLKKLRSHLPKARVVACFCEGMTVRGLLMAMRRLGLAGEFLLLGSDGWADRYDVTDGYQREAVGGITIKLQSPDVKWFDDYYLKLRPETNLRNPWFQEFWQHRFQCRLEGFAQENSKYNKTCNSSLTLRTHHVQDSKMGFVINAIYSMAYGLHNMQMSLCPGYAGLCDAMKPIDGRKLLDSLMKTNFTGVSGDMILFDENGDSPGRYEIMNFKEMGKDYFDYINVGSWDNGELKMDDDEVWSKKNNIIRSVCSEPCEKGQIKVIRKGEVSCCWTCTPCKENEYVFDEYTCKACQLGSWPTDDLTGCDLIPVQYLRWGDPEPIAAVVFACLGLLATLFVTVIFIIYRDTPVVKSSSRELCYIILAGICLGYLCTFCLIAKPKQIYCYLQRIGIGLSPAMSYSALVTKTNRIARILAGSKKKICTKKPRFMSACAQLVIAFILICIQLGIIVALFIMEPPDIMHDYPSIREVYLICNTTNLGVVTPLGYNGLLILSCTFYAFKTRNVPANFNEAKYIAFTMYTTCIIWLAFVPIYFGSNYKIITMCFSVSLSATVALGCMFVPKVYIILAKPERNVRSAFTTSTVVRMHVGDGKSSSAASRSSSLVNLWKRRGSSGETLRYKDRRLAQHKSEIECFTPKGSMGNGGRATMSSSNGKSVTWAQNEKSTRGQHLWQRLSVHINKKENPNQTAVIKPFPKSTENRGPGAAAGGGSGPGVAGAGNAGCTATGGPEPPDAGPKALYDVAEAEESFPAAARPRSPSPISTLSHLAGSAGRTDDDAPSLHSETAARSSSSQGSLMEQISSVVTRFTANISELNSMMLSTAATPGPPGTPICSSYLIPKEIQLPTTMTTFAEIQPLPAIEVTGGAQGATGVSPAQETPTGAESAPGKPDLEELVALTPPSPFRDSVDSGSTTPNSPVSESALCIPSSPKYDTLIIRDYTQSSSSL

In experiment [1], `O=C(Nc1cc(-c2ccccc2)nn1-c1ccccc1)c1ccccc1Cl` registered an EC50 of 2500 nM. In addition, the Potentiation in experiment [2] amounted to 3.7.

`O=C(Nc1cc(-c2ccccc2)nn1-c1ccccc1)c1ccc(F)cc1`: the results for the EC50 in experiment [3] and in experiment [1] were 50 nM and 30 nM, respectively. Also, the Potentiation in experiment [4] was found to be 8; in experiment [2], 2.9.

In turn, `Cc1ccccc1C(=O)Nc1cc(-c2ccccc2)nn1-c1ccccc1` displayed an EC50 in experiment [1] of over 10000 nM. In addition, the Potentiation in experiment [2] was determined as 0.9.

In the case of `O=C(Nc1cc(-c2ccccc2)nn1-c1ccccc1)c1ccccc1`, the EC50 in experiment [3] was 300 nM; in experiment [1], 40 nM. Further, the Potentiation in experiment [4] and in experiment [2] was 5 throughout.

For `O=C(Nc1cc(-c2ccccc2)nn1-c1ccccc1)c1ccccn1`, the figures for the EC50 in experiment [3] and in experiment [1] were 585 nM and 290 nM, respectively. Besides, the values for the Potentiation in experiment [4] and in experiment [2] were 8 and 3.6, respectively.

Regarding `O=C(Nc1ccc(Br)cc1CN1C(=O)c2ccccc2C1=O)c1ccccn1`, in experiment [1], it took 740 nM to reach a half-maximal effect (EC50). Also, the Potentiation in experiment [2] was 6.

For the compound `O=C(Nc1cc(-c2ccccc2)nn1-c1ccccc1)c1ccsc1`, the EC50 in experiment [3] is 2900 nM; in experiment [1], 1800 nM. For the same compound, the figures for the Potentiation in experiment [4] and in experiment [2] were 3.7 and 2.5, respectively.

As to `O=C(Nc1cc(-c2ccccc2)nn1-c1ccccc1)c1ccccc1O`, the EC50 in experiment [3] and in experiment [1] was over 10000 nM throughout. Further, the Potentiation in experiment [4] and in experiment [2] was 0.9 each time.

Consider `Fc1cccc(/C=N/N=C/c2cccc(F)c2)c1`, for which it took 2.36 nM to reach a half-maximal effect in experiment [1] (EC50). The Potentiation in experiment [2] stood at 3.

`O=C(Nc1cc(-c2ccccc2)nn1-c1ccccc1)c1cccs1`: the EC50 in experiment [3] was found to be 400 nM; in experiment [1], 200 nM. The values for the Potentiation in experiment [4] and in experiment [2] were 5.3 and 2.9, respectively.

On to `O=C(Nc1cc(-c2ccccc2)nn1-c1ccccc1)c1cnccn1`, for which the 50% effective concentration (EC50) in experiment [3] came to 400 nM; in experiment [1], 200 nM. Besides, the Potentiation in experiment [4] was found to be 4.8; in experiment [2], 4.3.

`O=C(Nc1ccc(Cl)cc1CN1C(=O)c2ccccc2C1=O)c1ccccn1` returned an EC50 in experiment [1] of 245 nM. In addition, the Potentiation in experiment [2] was determined as 7.

For the compound `O=C(Nc1cc(-c2ccccc2)nn1-c1ccccc1)c1cccc(F)c1`, the EC50 came to 65 nM in experiment [3] and 20 nM in experiment [1]. In addition, the Potentiation in experiment [4] turned out to be 7.7; in experiment [2], 2.6.

For the compound `O=C(Nc1cc(-c2ccccc2)nn1-c1ccccc1)c1ccc(C(F)(F)F)cc1`, the concentration giving a half-maximal response (EC50) in experiment [3] came out at 20 nM; in experiment [1], 19 nM. Further, the Potentiation in experiment [4] was 6.8; in experiment [2], 5.2.

On to `Cc1cccc(C(=O)Nc2cc(-c3ccccc3)nn2-c2ccccc2)c1`, for which the results for the EC50 in experiment [3] and in experiment [1] were 100 nM and 90 nM, respectively. The Potentiation stood at 9.4 in experiment [4] and 9 in experiment [2].

For `O=C(Nc1cc(-c2ccccc2)nn1-c1ccccc1)c1cccc(Cl)c1`, the EC50 in experiment [3] turned out to be 200 nM; in experiment [1] it was 40 nM. Also, the Potentiation in experiment [4] is 3.3; in experiment [2], 5.4.

Take `O=C(Nc1cc(-c2ccccc2)nn1-c1ccccc1)c1ccc(F)c(F)c1`: the EC50 was 20 nM in experiment [3] and 10 nM in experiment [1]. The Potentiation in experiment [4] turned out to be 6.4; in experiment [2], 2.6.

For the compound `O=C(Nc1cc(-c2ccccc2)nn1-c1ccccc1)c1ccccc1F`, the results for the EC50 in experiment [3] and in experiment [1] were 100 nM and 75 nM, respectively. Further, the results for the Potentiation in experiment [4] and in experiment [2] were 6.3 and 6.4, respectively.

With `Cc1ccc(C(=O)Nc2cc(-c3ccccc3)nn2-c2ccccc2)cc1`, the concentration giving a half-maximal response (EC50) came out at 40 nM in experiment [3] and 30 nM in experiment [1]. Also, the Potentiation in experiment [4] worked out at 10.9; in experiment [2], 9.

Turning to `O=C(Nc1ccc(Cl)cc1CN1C(=O)c2ccccc2C1=O)c1ccccc1O`, the Potentiation in experiment [2] is 7.

Take `N#Cc1cccc(C(=O)Nc2cc(-c3ccccc3)nn2-c2ccccc2)c1`: the values for the Potentiation in experiment [4] and in experiment [2] were 4.3 and 4, respectively.

For `O=C(Nc1cc(-c2ccccc2)nn1-c1ccccc1)c1ccc(Cl)cc1`, the EC50 was 100 nM in experiment [3] and 20 nM in experiment [1]. Besides, the results for the Potentiation in experiment [4] and in experiment [2] were 4.9 and 5, respectively.
